Assay results taken from ChEMBL document CHEMBL1255192, “3-alkylthio-1,2,4-triazine dimers with potent antimalarial activity” (Bioorg Med Chem Lett, 2010).
In brackets after ≈: the same amount, converted by molar mass.

Columns and labels:
[1] = Solubility of the compound at pH 2; type: physicochemical; conditions: buffer
[2] = Distribution coefficient log D of the compound at pH 7.4; type: physicochemical; conditions: octanol/water
Summary of the method: (§1)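 Log D at each pH was estimated by a chromatographic method.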

[3] = Solubility of the compound at pH 6.5; type: physicochemical; conditions: buffer
[4] = Distribution coefficient log D of the compound at pH 3; type: physicochemical; conditions: octanol/water; summary of the method: as §1
[5] = system: HEK293; test: Cytotoxicity against HEK293 cells; type: cell-based; conditions: Homo sapiens
Summary of the method: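 HEK 293 cell toxicity assay, with puromycin as the control. Read-out is EC50.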

[6] = Intrinsic clearance in human liver microsomes; type: ADME, Microsome
Summary of the method: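 Compound was incubated with human liver microsomes. Parent loss and metabolites were followed by LCMS. Concentration versus time was fitted to exponential decay to get the first-order depletion rate constant, which gave in vitro CLint and a predicted hepatic extraction ratio.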

[7] = system: Plasmodium falciparum; test: Antimalarial activity against Plasmodium falciparum 3D7 infected in human erythrocyte; type: functional, organism-based
Summary of the method: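 Asexual erythrocytic-stage culture of the P. falciparum 3D7 strain, with chloroquine as the reference control. Read-out is EC50.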

[8] = system: Plasmodium falciparum; test: Antimalarial activity against Plasmodium falciparum Dd2 infected in human erythrocyte; type: functional, organism-based
Summary of the method: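 Chloroquine-resistant P. falciparum Dd2 grown at the erythrocytic stage, with chloroquine as the control. EC50 was determined.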

[9] = system: L6; test: Cytotoxicity against rat L6 cells; type: cell-based

SMILES | EC50 [5] [µM] | EC50 [7] [µM] | other results
CSc1nncc(-c2cnnc(SC)n2)n1 | 68 |  | solubility [1]: 15.3 µM (≈ 3.86 µg/mL); logD [2]: 2.4; solubility [3]: 14.5 µM (≈ 3.66 µg/mL); logD [4]: 2.4
CCSc1nncc(-c2cnnc(SCC)n2)n1 | 84 |  | 
CCCSc1nncc(-c2cnnc(SCCC)n2)n1 | > 115 |  | 
CSc1nncc(-c2cnnc(OCCN(C)C)n2)n1 | 24 |  | 
CCc1nncc(-c2cnnc(CC)n2)n1 |  | 1.6 | solubility [1]: 426 µM (≈ 92.1 µg/mL); microsomal CLint [6]: 11.7 µL/min/mg; logD [2]: 1.6; solubility [3]: 311 µM (≈ 67.3 µg/mL); logD [4]: 1.6
COc1nncc(-c2cnnc(OC)n2)n1 | 36 |  | 
CCCCSc1nncc(-c2cnnc(SCCCC)n2)n1 | > 115 |  | 
CN(C)CCSc1nncc(-c2cnnc(SCCN(C)C)n2)n1 | 25 | 0.47 | EC50 [8]: 0.62 µM
CCN(CC)CCSc1nncc(-c2cnnc(SC)n2)n1 | 9 | 0.023 | EC50 [8]: 0.012 µM
CCN(CC)CCSc1nncc(-c2cnnc(SCCN(CC)CC)n2)n1 | 16 | 0.44 | EC50 [8]: 0.79 µM
COc1nncc(-c2cnnc(SC)n2)n1 | 18 |  | EC50 [9]: 33 µM
